Measurements of several laboratories.
Protocols differ between the studies behind these lines.
Target: Serine/threonine-protein kinase DCLK1 (DCLK1, Homo sapiens, UniProt O15075)
One construct used (O15075 1-740): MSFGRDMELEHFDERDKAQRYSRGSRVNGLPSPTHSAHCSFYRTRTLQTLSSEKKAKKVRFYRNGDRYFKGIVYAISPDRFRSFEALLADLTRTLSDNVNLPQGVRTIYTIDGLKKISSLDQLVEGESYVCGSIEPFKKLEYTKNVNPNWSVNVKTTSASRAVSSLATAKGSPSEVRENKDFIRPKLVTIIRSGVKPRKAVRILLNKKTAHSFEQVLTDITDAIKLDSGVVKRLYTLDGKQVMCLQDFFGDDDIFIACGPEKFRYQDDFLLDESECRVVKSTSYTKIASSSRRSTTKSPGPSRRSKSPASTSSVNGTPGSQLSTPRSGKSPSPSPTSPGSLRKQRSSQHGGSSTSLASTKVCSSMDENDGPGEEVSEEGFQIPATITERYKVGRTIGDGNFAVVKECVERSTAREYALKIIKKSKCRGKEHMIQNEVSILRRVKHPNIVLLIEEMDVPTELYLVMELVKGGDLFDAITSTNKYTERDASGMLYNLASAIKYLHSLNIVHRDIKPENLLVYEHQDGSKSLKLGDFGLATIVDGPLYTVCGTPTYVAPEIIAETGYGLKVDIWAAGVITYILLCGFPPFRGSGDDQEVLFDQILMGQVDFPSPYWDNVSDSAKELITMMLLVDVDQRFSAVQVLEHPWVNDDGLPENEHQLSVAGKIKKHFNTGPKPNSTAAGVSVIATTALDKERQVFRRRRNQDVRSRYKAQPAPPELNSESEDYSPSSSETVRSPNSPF

`Nc1c(C(=O)NCc2ccc(C(=O)NCCCC3CCCCC3)cc2)cnn1-c1ccccc1` gave a remaining binding of 100% (cell-free assay; competition with immobilised ligand; 0.1 µM).
With `Nc1ncc2c(n1)-c1c([nH]c3ccc(C#CC4CC4)cc13)CCCC2` the remaining binding was 100% (binding; competition with immobilised ligand; 1 µM).
`c1cnn2ncc(-c3ccnc(N4CCC45COC5)n3)c2c1` gave a remaining binding of 82% (binding; competition with immobilised ligand; 1 µM).
For `CNCc1ccccc1-c1csc([C@H](C)Nc2nc(C)nc3cc(OC)c(OC)cc23)c1`, the remaining binding was 87% (cell-free assay; competition with immobilised ligand; 1 µM).
`CN(CCCC(F)(F)F)c1nccc(-c2cnn3ncccc23)n1` has a remaining binding of 90% (binding; competition with immobilised ligand; 1 µM).
`CN1CCN(c2cnc3c(C4CCN(C(=O)c5ccc(OC(F)(F)F)cc5N)CC4)ncnc3c2)CC1` has a remaining binding of 85% (cell-free assay; competition with immobilised ligand; 1 µM).
`O=C(NCCCN1CCOCC1)c1ccc(Nc2ncc(Cl)c(-c3ccc(Cl)s3)n2)cc1` gave a remaining binding of 56% (binding; competition with immobilised ligand; 1 µM).
The remaining binding of `Cc1noc([C@H]2C[C@@H](c3ccc(C(F)(F)F)cc3)CN(C(=O)N3CCS(=O)(=O)C3)C2)n1` is reported as 75% (cell-free assay; competition with immobilised ligand; 1 µM).
With `Cc1cnc(Nc2ccc(C(=O)N3CCC(N4CCCC4)CC3)cc2)nc1-c1cc2ccccc2s1` the remaining binding was 68% (binding; competition with immobilised ligand; 1 µM).
`COc1ncc2cc3ccccc3nc2c1C#N` gave a remaining binding of 98% (cell-free assay; competition with immobilised ligand; 5 µM).
The remaining binding of `COCCOc1nc(-c2ccc(Cl)nc2)nc2c1CN(C(=O)c1ncn3ccccc13)CC2` is reported as 100% (cell-free assay; competition with immobilised ligand; 0.1 µM).
`CN(c1nccc(-c2cnn3ncccc23)n1)C1CC1` has a remaining binding of 85% (binding; 1 µM).
`Cc1c(NC(=O)c2cc(C(N)=O)nc3cc(F)ccc23)c(C(F)(F)F)nn1Cc1ccc(C#N)cc1` gave a remaining binding of 85% (cell-free assay; competition with immobilised ligand; 1 µM).
The remaining binding of `COc1cc(N2CCN(C)CC2)ccc1Nc1ncc2c(n1)N(C)c1ccccc1C(=O)N2CC(F)(F)F` is reported as under 10% (binding; competition with immobilised ligand; 1 µM).
For `C[C@@H]1CCN(c2nccc(-c3cnn4ncccc34)n2)C1`, the remaining binding was 84% (binding; competition with immobilised ligand; 1 µM).
`CC(=O)Nc1c(C(C)=O)c(=O)n(C)c2nc(-c3ccc(Cl)cc3Cl)c(-c3ccc(Cl)cc3)cc12` has a remaining binding of 100% (cell-free assay; competition with immobilised ligand; 1 µM).
For `N[C@H]1CCN(c2nccc(-c3cnn4ncccc34)n2)C1`, the remaining binding was 83% (binding; competition with immobilised ligand; 1 µM).
With `N#Cc1ccccc1CSc1nnc2c(n1)[nH]c1ccccc12` the remaining binding was 100% (binding; competition with immobilised ligand; 10 µM).
The remaining binding of `F[C@@H]1CCN(c2nccc(-c3cnn4ncccc34)n2)C1` is reported as 82% (binding; competition with immobilised ligand; 1 µM).
`COc1cnc(Nc2cccc(S(N)(=O)=O)c2)nc1N1CCN(c2ccccc2)C(=O)C1` gave a remaining binding of 83% (binding; competition with immobilised ligand; 1 µM).
With `O=C(N1CCS(=O)(=O)CC1)N1C[C@H](c2ccc(OC(F)(F)F)cc2)C[C@H](c2nc(C3CC3)no2)C1` the remaining binding was 100% (cell-free assay; competition with immobilised ligand; 1 µM).
For `C[C@@H]1CN(c2ccc3ncc(-c4ccc5[nH]nc(C6CC6)c5c4)n3n2)C[C@H](C)O1`, the remaining binding was 100% (binding; competition with immobilised ligand; 0.5 µM).
With `O=C(NCC1CCOCC1)c1n[nH]cc1NC(=O)c1c(F)cccc1F` the remaining binding was 75% (binding; competition with immobilised ligand; 1 µM).
The remaining binding of `CN(C)c1ncc(F)c(-c2cnn3ncccc23)n1` is reported as 61% (binding; competition with immobilised ligand; 1 µM).
With `O=C(c1ccc(Nc2ncc(Cl)c(-c3ccc(Cl)s3)n2)cc1)N1CCC(N2CCCC2)CC1` the remaining binding was 69% (binding; competition with immobilised ligand; 1 µM).
